According to ChEMBL document CHEMBL1671627, “Increasing trends in antimicrobial resistance among clinically important anaerobes and Bacteroides fragilis isolates causing nosocomial infections: emerging resistance to carbapenems” (2008):
In brackets after ≈: the same amount, converted by molar mass.

What was measured:
Bacteroides fragilis [1] = assay: Antibacterial activity against Bacteroides fragilis assessed as susceptible isolates by CLSI agar dilution method in presence of clavulanate; type: functional
In short: (§1)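 Agar dilution per CLSI guidelines on nonduplicate anaerobic bloodstream isolates collected at NTUH, January to December 2006. Isolates were spotted by Steers replicator onto supplemented Brucella blood agar and incubated anaerobically for 48 h at 35°C. MIC was the lowest drug concentration that inhibited growth. B. fragilis ATCC 25285, B. thetaiotaomicron ATCC 29741 and E. lentum ATCC 43055 were run as QC in each run.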

Phocaeicola vulgatus [2] = assay: Antibacterial activity against beta-lactamase producing Bacteroides vulgatus assessed as resistant isolates by CLSI agar dilution method in presence of clavulanate; type: functional
In short: (§2)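 207 nonduplicate anaerobic blood isolates from patients with bloodstream infections at NTUH, collected January–December 2006. MICs were determined by agar dilution following CLSI guidelines. Inocula were applied with a Steers replicator onto supplemented Brucella blood agar and incubated 48 h at 35°C in an anaerobic chamber. MIC was the lowest concentration inhibiting growth. B. fragilis ATCC 25285, B. thetaiotaomicron ATCC 29741 and E. lentum ATCC 43055 served as controls in each run.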

Bacteroides caccae [3] = assay: Antibacterial activity against beta-lactamase producing Bacteroides caccae by CLSI agar dilution method in presence of clavulanate; type: functional; in short: as §1
Bacteroides caccae [4] = assay: Antibacterial activity against beta-lactamase producing Bacteroides caccae assessed as susceptible isolates by CLSI agar dilution method in presence of clavulanate; type: functional; in short: as §1
Fusobacterium mortiferum [5] = assay: Antibacterial activity against Fusobacterium mortiferum assessed as susceptible isolates by CLSI agar dilution method in presence of clavulanate; type: functional; in short: as §1
Prevotella buccae [6] = assay: Antibacterial activity against Prevotella buccae by CLSI agar dilution method in presence of clavulanate; type: functional; settings: Segatella buccae; in short: as §1
Prevotella bivia = assay: Antibacterial activity against Prevotella bivia by CLSI agar dilution method in presence of clavulanate; type: functional; in short: as §1
Prevotella buccae [7] = assay: Antibacterial activity against Prevotella buccae assessed as susceptible isolates by CLSI agar dilution method in presence of clavulanate; type: functional, Segatella buccae; in short: as §1
Clostridium perfringens [8] = assay: microbe, parasite or virus in culture; type: functional
[9] = test system: Clostridium paraputrificum; assay: Antibacterial activity against beta-lactamase producing Clostridium paraputrificum by CLSI agar dilution method in presence of clavulanate; type: functional
In short: (§3)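 CLSI agar dilution MICs for anaerobic blood isolates (nonduplicate) collected from bloodstream-infection patients at a Taiwanese tertiary hospital, January–December 2006. Isolates were spotted by Steers replicator onto supplemented Brucella blood agar and incubated anaerobically for 48 h at 35°C. MIC was the lowest drug concentration inhibiting growth. Each run included B. fragilis ATCC 25285, B. thetaiotaomicron ATCC 29741 and E. lentum ATCC 43055 as quality-control strains.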

Clostridium tertium [10] = assay: Antibacterial activity against beta-lactamase producing Clostridium tertium assessed as susceptible isolates by CLSI agar dilution method in presence of clavulanate; type: functional; in short: as §3
Clostridium septicum = assay: Antibacterial activity against beta-lactamase producing Clostridium septicum assessed as resistant isolates by CLSI agar dilution method in presence of clavulanate; type: functional; in short: as §2
Clostridium tertium [11] = assay: Antibacterial activity against beta-lactamase producing Clostridium tertium assessed as resistant isolates by CLSI agar dilution method in presence of clavulanate; type: functional; in short: as §2
Bacteroides fragilis [12] = assay: Antibacterial activity against Bacteroides fragilis assessed as resistant isolates by CLSI agar dilution method; type: functional
Phocaeicola vulgatus [13] = assay: Antibacterial activity against beta-lactamase producing Bacteroides vulgatus by CLSI agar dilution method in presence of Tazobactam; type: functional; in short: as §3
Bacteroides uniformis = assay: Antibacterial activity against beta-lactamase producing Bacteroides uniformis assessed as susceptible isolates by CLSI agar dilution method in presence of Tazobactam; type: functional; in short: as §1
Bacteroides caccae [14] = assay: Antibacterial activity against beta-lactamase producing Bacteroides caccae assessed as susceptible isolates by CLSI agar dilution method; type: functional
Bacteroides caccae [15] = assay: Antibacterial activity against beta-lactamase producing Bacteroides caccae assessed as resistant isolates by CLSI agar dilution method; type: functional
Fusobacterium mortiferum [16] = assay: Antibacterial activity against Fusobacterium mortiferum assessed as resistant isolates by CLSI agar dilution method; type: functional
Fusobacterium varium = assay: Antibacterial activity against Fusobacterium varium by CLSI agar dilution method in presence of Tazobactam; type: functional; in short: as §1
Fusobacterium mortiferum [17] = assay: Antibacterial activity against Fusobacterium mortiferum by CLSI agar dilution method in presence of Tazobactam; type: functional; in short: as §1
Fusobacterium nucleatum = assay: Antibacterial activity against Fusobacterium nucleatum assessed as susceptible isolates by CLSI agar dilution method in presence of Tazobactam; type: functional; in short: as §1
Prevotella buccae [18] = assay: Antibacterial activity against Prevotella buccae by CLSI agar dilution method; type: functional; settings: Segatella buccae
Prevotella intermedia [19] = assay: Antibacterial activity against Prevotella intermedia by CLSI agar dilution method in presence of Tazobactam; type: functional; in short: as §1
Prevotella intermedia [20] = assay: Antibacterial activity against Prevotella intermedia assessed as susceptible isolates by CLSI agar dilution method; type: functional
Prevotella intermedia [21] = assay: Antibacterial activity against Prevotella intermedia assessed as resistant isolates by CLSI agar dilution method; type: functional
Prevotella buccae [22] = assay: Antibacterial activity against Prevotella buccae assessed as susceptible isolates by CLSI agar dilution method in presence of Tazobactam; type: functional, Segatella buccae; in short: as §1
[23] = test system: Prevotella melaninogenica; assay: Antibacterial activity against Prevotella melaninogenica assessed as susceptible isolates by CLSI agar dilution method in presence of Tazobactam; type: functional; in short: as §1
Prevotella buccae [24] = assay: Antibacterial activity against Prevotella buccae assessed as resistant isolates by CLSI agar dilution method in presence of Tazobactam; type: functional, Segatella buccae; in short: as §2
Clostridium perfringens [25] = assay: microbe, parasite or virus in culture; type: functional; remark: listed apart in the source
[26] = test system: Clostridium paraputrificum; assay: Antibacterial activity against beta-lactamase producing Clostridium paraputrificum by CLSI agar dilution method in presence of Tazobactam; type: functional; in short: as §3
[27] = test system: Clostridium paraputrificum; assay: Antibacterial activity against beta-lactamase producing Clostridium paraputrificum assessed as susceptible isolates by CLSI agar dilution method; type: functional
Clostridium tertium [28] = assay: Antibacterial activity against beta-lactamase producing Clostridium tertium assessed as susceptible isolates by CLSI agar dilution method; type: functional
Clostridium tertium [29] = assay: Antibacterial activity against beta-lactamase producing Clostridium tertium assessed as resistant isolates by CLSI agar dilution method; type: functional
[30] = test system: Clostridium paraputrificum; assay: Antibacterial activity against beta-lactamase producing Clostridium paraputrificum assessed as susceptible isolates by CLSI agar dilution method in presence of Tazobactam; type: functional; in short: as §3
[31] = test system: Clostridium paraputrificum; assay: Antibacterial activity against beta-lactamase producing Clostridium paraputrificum assessed as resistant isolates by CLSI agar dilution method in presence of Tazobactam; type: functional; in short: as §2
Clostridium tertium [32] = assay: Antibacterial activity against beta-lactamase producing Clostridium tertium assessed as resistant isolates by CLSI agar dilution method in presence of Tazobactam; type: functional; in short: as §2
[33] = test system: Peptostreptococcus anaerobius; assay: Antibacterial activity against beta-lactamase producing Peptostreptococcus anaerobius assessed as resistant isolates by CLSI agar dilution method; type: functional
[34] = test system: Peptoniphilus asaccharolyticus; assay: Antibacterial activity against beta-lactamase producing Peptoniphilus asaccharolyticus assessed as susceptible isolates by CLSI agar dilution method in presence of Tazobactam; type: functional; in short: as §3

## CC1(C)S[C@@H]2[C@H](NC(=O)[C@H](N)c3ccc(O)cc3)C(=O)N2[C@H]1C(=O)O [AMOXICILLIN]
Bacteroides fragilis [1]
  Activity: 63%
Phocaeicola vulgatus [2]
  Activity: 30%
Bacteroides caccae [3]
  MIC50: 8 µg/mL
  MIC90: 32 µg/mL
Bacteroides caccae [4]
  Activity: 53%
Fusobacterium mortiferum [5]
  Activity: 89%
Prevotella buccae [6]
  MIC50: 4 µg/mL
  MIC90: 16 µg/mL
Prevotella bivia
  MIC50: 4 µg/mL
  MIC90: 16 µg/mL
Prevotella buccae [7]
  Activity: 81%
Clostridium perfringens [8]
  MIC50: 0.5 µg/mL (≈ 1.37 µM)
  MIC90: 2 µg/mL (≈ 5.47 µM)
[9]
  MIC50: 0.5 µg/mL
  MIC90: 2 µg/mL
Clostridium tertium [10]
  Activity: 96%
Clostridium septicum
  Activity: 4%
Clostridium tertium [11]
  Activity: 4%

## CCN1CCN(C(=O)N[C@@H](C(=O)N[C@@H]2C(=O)N3[C@@H]2SC(C)(C)[C@@H]3C(=O)O)c2ccccc2)C(=O)C1=O [PIPERACILLIN]
Bacteroides fragilis [12]
  Activity: 35%
Phocaeicola vulgatus [13]
  MIC50: 8 µg/mL
  MIC90: 16 µg/mL
Bacteroides uniformis
  Activity: 96%
Bacteroides caccae [14]
  Activity: 35%
Bacteroides caccae [15]
  Activity: 65%
Fusobacterium mortiferum [16]
  Activity: 10%
Fusobacterium varium
  MIC50: 0.5 µg/mL
  MIC90: 2 µg/mL
Fusobacterium mortiferum [17]
  MIC50: 0.5 µg/mL
  MIC90: 2 µg/mL
Fusobacterium nucleatum
  Activity: 100%
Prevotella buccae [18]
  MIC50: 16 µg/mL (≈ 30.9 µM)
  MIC90: 128 µg/mL (≈ 247 µM)
Prevotella intermedia [19]
  MIC: 0.03 µg/mL
  MIC50: 0.03 µg/mL
  MIC90: 1 µg/mL
Prevotella intermedia [20]
  Activity: 71%
Prevotella intermedia [21]
  Activity: 22%
Prevotella buccae [22]
  Activity: 100%
[23]
  Activity: 100%
Prevotella buccae [24]
  Activity: 0%
Clostridium perfringens [25]
  MIC50: 0.5 µg/mL (≈ 0.966 µM)
  MIC90: 2 µg/mL (≈ 3.86 µM)
[26]
  MIC50: 0.5 µg/mL
  MIC90: 2 µg/mL
[27]
  Activity: 100%
Clostridium tertium [28]
  Activity: 100%
Clostridium tertium [29]
  Activity: 0%
[30]
  Activity: 100%
[31]
  Activity: 0%
Clostridium tertium [32]
  Activity: 0%
[33]
  Activity: 3%
[34]
  Activity: 97%
